Data reported in ChEMBL document CHEMBL3244175, “Experimental antiulcer drugs. 2. 2-Substituted 2,4,5,6-tetrahydro-1,3,4,6,6-pentamethylcyclopenta[c]pyrrole-4-carboxamides” (1977).
Active and inactive are the calls of the source. The calls are words filed in the database; no cut-off is given here.

Key:
Rattus norvegicus [1] = experiment: Antisecretory activity in 5-hrs pyloric ligated rat assessed as pH of gastric contents at 100 mg/kg, po administered 2 hrs prior to pyloric ligation measured after 1 hr (reference value: 1.1 no-unit); type: functional, Stomach
Rattus norvegicus [2] = experiment: Antisecretory activity in 5-hrs pyloric ligated rat assessed as pH of gastric contents at 25 mg/kg, po administered 2 hrs prior to pyloric ligation measured after 1 hr (reference value: 1.07 +/- 0.01 no-unit); type: functional, Stomach
Outline: (§1)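 Rats given a single po dose (12.5–100 mg/kg) 2 h before a 5-h pyloric ligation. Gastric secretion was assayed for pH, volume (mL/100 g) and total acid output ([…]), with % inhibition relative to controls. Groups had 5–15 rats, with 39 controls. Values are means ± SE from several experiments, and significance versus control was taken at p < 0.05 or 0.01.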

Rattus norvegicus [3] = experiment: Antisecretory activity in 5-hrs pyloric ligated rat assessed as pH of gastric contents at 12.5 mg/kg, po administered 2 hrs prior to pyloric ligation measured after 1 hr (reference value: 1.07 +/- 0.01 no-unit); type: functional, Stomach; outline: as §1
Rattus norvegicus [4] = experiment: Antisecretory activity in 5-hrs pyloric ligated rat assessed as pH of gastric contents at 50 mg/kg, po administered 2 hrs prior to pyloric ligation measured after 1 hr (reference value: 1.07 +/- 0.01 no-unit); type: functional, Stomach; outline: as §1
Rattus norvegicus [5] = experiment: Antisecretory activity in 5-hrs pyloric ligated rat assessed as pH of gastric contents at 100 mg/kg, po administered 2 hrs prior to pyloric ligation measured after 1 hr (reference value: 1.07 to 1.1 no-unit); type: functional, Stomach
Rattus norvegicus [6] = experiment: Antisecretory activity in 5-hrs pyloric ligated rat assessed as volume of gastric secretion at 12.5 mg/kg, po administered 2 hrs prior to pyloric ligation measured per 100 gm of tissue (reference value: 4.05 +/- 0.21 ml); type: functional, Stomach; outline: as §1
Rattus norvegicus [7] = experiment: Antisecretory activity in 5-hrs pyloric ligated rat assessed as volume of gastric secretion at 25 mg/kg, po administered 2 hrs prior to pyloric ligation measured per 100 gm of tissue (reference value: 4.05 +/- 0.21 ml); type: functional, Stomach; outline: as §1
Rattus norvegicus [8] = experiment: Antisecretory activity in 5-hrs pyloric ligated rat assessed as volume of gastric secretion at 50 mg/kg, po administered 2 hrs prior to pyloric ligation measured per 100 gm of tissue (reference value: 4.05 +/- 0.21 ml); type: functional, Stomach; outline: as §1
Rattus norvegicus [9] = experiment: Antisecretory activity in 5-hrs pyloric ligated rat assessed as volume of gastric secretion at 100 mg/kg, po administered 2 hrs prior to pyloric ligation measured per 100 gm of tissue (reference value: 4.05 +/- 0.21 ml); type: functional, Stomach; outline: as §1
Rattus norvegicus [10] = experiment: Antisecretory activity in 5-hrs pyloric ligated rat assessed as inhibition of total acid output at 12.5 mg/kg, po administered 2 hrs prior to pyloric ligation (reference value: 0%); type: functional; outline: as §1
Rattus norvegicus [11] = experiment: Antisecretory activity in 5-hrs pyloric ligated rat assessed as inhibition of total acid output at 25 mg/kg, po administered 2 hrs prior to pyloric ligation (reference value: 0%); type: functional; outline: as §1
Rattus norvegicus [12] = experiment: Antisecretory activity in 5-hrs pyloric ligated rat assessed as inhibition of total acid output at 50 mg/kg, po administered 2 hrs prior to pyloric ligation (reference value: 0%); type: functional; outline: as §1
Rattus norvegicus [13] = experiment: Antisecretory activity in 5-hrs pyloric ligated rat assessed as inhibition of total acid output at 100 mg/kg, po administered 2 hrs prior to pyloric ligation (reference value: 0%); type: functional; outline: as §1
Canis familiaris [14] = experiment: Antisecretory activity in histamine-stimulated dog assessed as pH of gastric contents at 1.6 mg/kg, po administered 18 and 2 hrs prior to histamine challenge (reference value: 1 no-unit); type: functional, Canis lupus familiaris, Stomach
Canis familiaris [15] = experiment: Antisecretory activity in histamine-stimulated dog assessed as pH of gastric contents at 3.1 mg/kg, po administered 18 and 2 hrs prior to histamine challenge (reference value: 1 no-unit); type: functional, Canis lupus familiaris, Stomach
Canis familiaris [16] = experiment: Antisecretory activity in histamine-stimulated dog assessed as pH of gastric contents at 6.2 mg/kg, po administered 18 and 2 hrs prior to histamine challenge (reference value: 1 no-unit); type: functional, Canis lupus familiaris, Stomach
Canis familiaris [17] = experiment: Antisecretory activity in histamine-stimulated dog assessed as pH of gastric contents at 12.5 mg/kg, po administered 18 and 2 hrs prior to histamine challenge (reference value: 1 no-unit); type: functional, Canis lupus familiaris, Stomach
Canis familiaris [18] = experiment: Antisecretory activity in histamine-stimulated dog assessed as pH of gastric contents at 25 mg/kg, po administered 18 and 2 hrs prior to histamine challenge (reference value: 1 no-unit); type: functional, Canis lupus familiaris, Stomach
Canis familiaris [19] = experiment: Antisecretory activity in histamine-stimulated dog assessed as volume of gastric secretion at 1.6 mg/kg, po administered 18 and 2 hrs prior to histamine challenge measured per 15 mins (reference value: 14.7 ml); type: functional, Canis lupus familiaris, Stomach
Canis familiaris [20] = experiment: Antisecretory activity in histamine-stimulated dog assessed as volume of gastric secretion at 3.1 mg/kg, po administered 18 and 2 hrs prior to histamine challenge measured per 15 mins (reference value: 14.7 ml); type: functional, Canis lupus familiaris, Stomach
Canis familiaris [21] = experiment: Antisecretory activity in histamine-stimulated dog assessed as volume of gastric secretion at 6.2 mg/kg, po administered 18 and 2 hrs prior to histamine challenge measured per 15 mins (reference value: 14.7 ml); type: functional, Canis lupus familiaris, Stomach
Canis familiaris [22] = experiment: Antisecretory activity in histamine-stimulated dog assessed as volume of gastric secretion at 12.5 mg/kg, po administered 18 and 2 hrs prior to histamine challenge measured per 15 mins (reference value: 14.7 ml); type: functional, Canis lupus familiaris, Stomach
Canis familiaris [23] = experiment: Antisecretory activity in histamine-stimulated dog assessed as volume of gastric secretion at 25 mg/kg, po administered 18 and 2 hrs prior to histamine challenge measured per 15 mins (reference value: 14.7 ml); type: functional, Canis lupus familiaris, Stomach
Canis familiaris [24] = experiment: Antisecretory activity in histamine-stimulated dog assessed as inhibition of total acid output at 1.6 mg/kg, po administered 18 and 2 hrs prior to histamine challenge (reference value: 0%); type: functional; details: Canis lupus familiaris
Canis familiaris [25] = experiment: Antisecretory activity in histamine-stimulated dog assessed as inhibition of total acid output at 3.1 mg/kg, po administered 18 and 2 hrs prior to histamine challenge (reference value: 0%); type: functional; details: Canis lupus familiaris
Canis familiaris [26] = experiment: Antisecretory activity in histamine-stimulated dog assessed as inhibition of total acid output at 6.2 mg/kg, po administered 18 and 2 hrs prior to histamine challenge (reference value: 0%); type: functional; details: Canis lupus familiaris
Canis familiaris [27] = experiment: Antisecretory activity in histamine-stimulated dog assessed as inhibition of total acid output at 12.5 mg/kg, po administered 18 and 2 hrs prior to histamine challenge (reference value: 0%); type: functional; details: Canis lupus familiaris
Canis familiaris [28] = experiment: Antisecretory activity in histamine-stimulated dog assessed as inhibition of total acid output at 25 mg/kg, po administered 18 and 2 hrs prior to histamine challenge (reference value: 0%); type: functional; details: Canis lupus familiaris
Mus musculus = species on record: Mus musculus; experiment: Anticholinergic activity in mouse assessed as induction of mydriasis; type: functional, organism-based
Heart = experiment: Anticholinergic activity in guinea pig auricle assessed as carbamylcholine-induced depression of heart rate after 5 mins; type: functional, tissue-based; details: Cavia porcellus
Outline: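 Isolated guinea pig auricles in Krebs-Henseleit solution at 35 °C. Compound dissolved in Me2SO-H2O, added to the bath, and left on the tissue for 5 min. Read-out was the dose-related carbamylcholine-induced fall in spontaneous heart rate.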

Trachea = experiment: Anticholinergic activity in guinea pig trachea assessed as carbamylcholine-induced constriction at 10 uM; type: functional, tissue-based; details: Cavia porcellus
Outline: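 Guinea pig trachea set up in the same bath system as the auricle preparation. Compound in Me2SO-H2O was added to the bath at 10^-5 M. Read-out was the dose-related response to carbamylcholine.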

[29] = target: Histamine H2 receptor (Cavia porcellus) (UniProt P47747); experiment: Inhibition of histamine H2 receptor in guinea pig atria assessed as inhibition of histamine response
Histamine H2 receptor (Cavia porcellus), sequence (P47747 whole entry): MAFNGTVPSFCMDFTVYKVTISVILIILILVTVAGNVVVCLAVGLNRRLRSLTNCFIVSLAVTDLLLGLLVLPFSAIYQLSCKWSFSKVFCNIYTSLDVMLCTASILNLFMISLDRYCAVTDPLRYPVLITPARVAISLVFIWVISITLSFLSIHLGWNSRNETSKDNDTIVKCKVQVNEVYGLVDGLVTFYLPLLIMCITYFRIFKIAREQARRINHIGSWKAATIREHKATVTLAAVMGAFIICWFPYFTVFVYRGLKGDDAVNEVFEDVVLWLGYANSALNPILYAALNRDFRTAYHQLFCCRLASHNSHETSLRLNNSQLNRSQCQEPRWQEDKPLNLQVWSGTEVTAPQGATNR

Rattus norvegicus [30] = experiment: Antisecretory activity in po dosed 5-hrs pyloric ligated rat assessed as increase in pH of gastric secretions administered 2 hrs prior to pyloric ligation measured after 1 hr; type: functional, organism-based; details: Stomach; outline: as §1
Rattus norvegicus [31] = experiment: Antisecretory activity in po dosed 5-hrs pyloric ligated rat assessed as decrease in volume of gastric secretions administered 2 hrs prior to pyloric ligation; type: functional, organism-based; details: Stomach; outline: as §1
Rattus norvegicus [32] = experiment: Antisecretory activity in po dosed 5-hrs pyloric ligated rat assessed as decrease in total acidity of gastric secretions administered 2 hrs prior to pyloric ligation; type: functional, organism-based; details: Stomach; outline: as §1
Canis familiaris [33] = experiment: Antisecretory activity in po dosed histamine-stimulated dog assessed as increase in pH of gastric secretions administered 18 and 2 hrs prior to histamine challenge; type: functional, organism-based; details: Canis lupus familiaris; Stomach
Canis familiaris [34] = experiment: Antisecretory activity in po dosed histamine-stimulated dog assessed as decrease in volume of gastric secretions administered 18 and 2 hrs prior to histamine challenge; type: functional, organism-based; details: Canis lupus familiaris; Stomach
Canis familiaris [35] = experiment: Antisecretory activity in po dosed histamine-stimulated dog assessed as decrease in total acidity of gastric secretions administered 18 and 2 hrs prior to histamine challenge; type: functional, organism-based; details: Canis lupus familiaris; Stomach

## Cc1c2c(c(C)n1-c1ccc(F)cc1)C(C)(C(N)=O)CC2(C)C (stereo unspecified)
Rattus norvegicus [1]
  pH: 1.4

## Cc1ccc(-n2c(C)c3c(c2C)C(C)(C(N)=O)CC3(C)C)cc1 (stereo unspecified)
Rattus norvegicus [1]
  pH: 1.1

## Cc1c2c(c(C)n1C1CCCC1)C(C)(C(N)=O)CC2(C)C (stereo unspecified)
Rattus norvegicus [1]
  pH: 1.3

## Cc1c2c(c(C)n1C(C)C)C(C)(C(N)=O)CC2(C)C (stereo unspecified)
Rattus norvegicus [1]
  pH: 1.8

## Cc1c2c(c(C)n1C1CCC1)C(C)(C(N)=O)CC2(C)C (stereo unspecified)
Rattus norvegicus [1]
  pH: 2.2

## Cc1c2c(c(C)n1-c1cccc(Cl)c1)C(C)(C(N)=O)CC2(C)C (stereo unspecified)
Rattus norvegicus [1]
  pH: 1.1

## CCCn1c(C)c2c(c1C)C(C)(C(N)=O)CC2(C)C (stereo unspecified)
Rattus norvegicus [1]
  pH: 5.3

## Cc1c2c(c(C)n1CC1CC1)C(C)(C(N)=O)CC2(C)C (stereo unspecified)
Rattus norvegicus [1]
  pH: 5.1

## Cc1c2c(c(C)n1-c1ccc(Cl)cc1)C(C)(C(N)=O)CC2(C)C (stereo unspecified)
Rattus norvegicus [1]
  pH: 1.2

## Cc1c2c(c(C)n1-c1ccccc1Cl)C(C)(C(N)=O)CC2(C)C (stereo unspecified)
Rattus norvegicus [1]
  pH: 1.1

## CCCCn1c(C)c2c(c1C)C(C)(C(N)=O)CC2(C)C (stereo unspecified)
Rattus norvegicus [1]
  pH: 2.5

## Cc1[nH]c(C)c2c1C(C)(C)CC2(C)C(N)=O (stereo unspecified)
Rattus norvegicus [1]
  pH: 1.4

## CCn1c(C)c2c(c1C)C(C)(C(N)=O)CC2(C)C (stereo unspecified)
Rattus norvegicus [1]
  pH: 4.8

## Cc1cccc(-n2c(C)c3c(c2C)C(C)(C(N)=O)CC3(C)C)c1 (stereo unspecified)
Rattus norvegicus [1]
  pH: 1.2

## Cc1ccccc1-n1c(C)c2c(c1C)C(C)(C(N)=O)CC2(C)C (stereo unspecified)
Rattus norvegicus [1]
  pH: 1

## CN/C(=N\CCSCc1nc[nH]c1C)NC#N [CIMETIDINE]
Rattus norvegicus [1]
  pH: 2.1

## Cc1c2c(c(C)n1C)C(C)(C(N)=O)CC2(C)C (stereo unspecified)
Rattus norvegicus [1]
  pH: 4.2

## Cc1c2c(c(C)n1C1CC1)C(C)(C(N)=O)CC2(C)C (stereo unspecified)
Rattus norvegicus [1]
  pH: 3.7

## Cc1c2c(c(C)n1Cc1ccccc1)C(C)(C(N)=O)CC2(C)C (stereo unspecified)
Rattus norvegicus [1]
  pH: 1

## Cc1c2c(c(C)n1-c1ccccc1)C(C)(C(N)=O)CC2(C)C (stereo unspecified)
Rattus norvegicus [2]
  pH: 1.83
Rattus norvegicus [3]
  pH: 1.34
Rattus norvegicus [4]
  pH: 3.28
Rattus norvegicus [5]
  pH: 6.2
Rattus norvegicus [6]
  Activity: 2.66 mL
Rattus norvegicus [7]
  Activity: 2.16 mL
Rattus norvegicus [8]
  Activity: 1.66 mL
Rattus norvegicus [9]
  Activity: 1.19 mL
Rattus norvegicus [10]
  inhibition in vivo at 12.5 mg/kg: 41%
Rattus norvegicus [11]
  inhibition in vivo at 25 mg/kg: 52%
Rattus norvegicus [12]
  inhibition in vivo at 50 mg/kg: 75%
Rattus norvegicus [13]
  inhibition in vivo at 100 mg/kg: 100%
Canis familiaris [14]
  pH: 1.2
Canis familiaris [15]
  pH: 1.8
Canis familiaris [16]
  pH: 3.9
Canis familiaris [17]
  pH: 4.7
Canis familiaris [18]
  pH: 6.7
Canis familiaris [19]
  Activity: 11.9 mL
Canis familiaris [20]
  Activity: 3.8 mL
Canis familiaris [21]
  Activity: 2 mL
Canis familiaris [22]
  Activity: 4.8 mL
Canis familiaris [23]
  Activity: 2.4 mL
Canis familiaris [24]
  inhibition in vivo at 1.6 mg/kg: 49%
Canis familiaris [25]
  inhibition in vivo at 3.1 mg/kg: 84%
Canis familiaris [26]
  inhibition in vivo at 6.2 mg/kg: 95%
Canis familiaris [27]
  inhibition in vivo at 12.5 mg/kg: 88%
Canis familiaris [28]
  inhibition in vivo at 25 mg/kg: 93%
Mus musculus
  Activity: inactive
Heart
  Activity: inactive
Trachea
  Activity: inactive
[29]
  inhibition: Active
Rattus norvegicus [30]
  Activity: Dose-dependent effect
Rattus norvegicus [31]
  inhibition: Dose-dependent effect
Rattus norvegicus [32]
  inhibition: Dose-dependent effect
Canis familiaris [33]
  Activity: Dose-dependent effect
Canis familiaris [34]
  inhibition: Dose-dependent effect
Canis familiaris [35]
  inhibition: Dose-dependent effect
